ChEMBL document CHEMBL4130487, “A pentanoic acid derivative targeting matrix metalloproteinase-2 (MMP-2) induces apoptosis in a chronic myeloid leukemia cell line” (Eur J Med Chem, 2017)
The source made the active and inactive calls. The rule behind the calls is not given here.

Tests used:
K562 [1] = test: Cell cycle arrest in human K562 cells assessed as accumulation at G1-phase at 10 uM after 48 hrs by propidium iodide staining based flow cytometry (reference value: 27.5%); type: functional
K562 [2] = test: Induction of apoptosis in human K562 cells assessed as late apoptotic cells at 5 uM after 48 hrs by Annexin V-FITC/propidium iodide staining based flow cytometry (reference value: 0.3%); type: functional
K562 [3] = test: Downregulation of MMP2 protein expression in human K562 cells up to 10 uM after 48 hrs by Western blot method; type: functional, cell-based
How it was run: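 K562 cells (~2×10^6) grown 48 h, then treated. Lysed on ice in Tris-HCl pH 7.5 buffer with CHAPS and glycerol. 50 µg protein run on 12% SDS-PAGE (15% for β-tubulin) and blotted to PVDF. Probed with anti-MMP-2 and anti-β-tubulin (1:1000) overnight at 4 °C, then ALKP secondary antibody and DAB development. Band intensity normalised to β-tubulin; mean ± SD.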

CCCCCNC(=O)CC[C@H](NS(=O)(=O)c1ccc([N+](=O)[O-])cc1)C(=O)O was tested, and the Activity (K562 [1]) was 39.8%, the Activity (K562 [2]) was 8.5% and the Activity (K562 [3]) was “Active”.
